Assay results from PubChem BioAssay.
Inconclusive results are not listed. Activity calls are given as the source filed them.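 Rule for the calls, unless noted: active = RAM network inhibition above 8.4% in each of two replicates, 3 SD over the compound average; inconclusive = above 8.4% inhibition in only one replicate; inactive = 8.4% inhibition or less in each replicate.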

Key:
[1] = S. cerevisiae growth inhibition in permissive medium (OD615), pilot counter-assay for S. cerevisiae lifespan shortening project, permissive growth control (AID 705;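 active = growth inhibition above 25% in both replicates, a cutoff set 3 SD above the mean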); settings: OD615, 24 h, at 10 µM, hits give high values
Procedure, shortened: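 System: Engineered DeaD yeast | Buffer or medium: SC raffinose/galactose permissive medium | Doses: 10 µM single dose, 0.25% DMSO | Times: 24 h exposure, 30 °C | Measured by: OD615 turbidity read | Read-out: Yeast growth inhibition indicated by reduced 24 h OD615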

[2] = S. cerevisiae growth inhibition in restrictive medium, OD615, pilot screen, restrictive growth control, yeast lifespan reduction project (AID 706;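 active = growth inhibition above a set limit, 3 SD over mean compound inhibition, in both replicates, cut at about 43% in these data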;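 note: modified DeaD lifespan yeast strain shifted to restrictive glucose medium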); settings: OD615, 48 h, at 10 µM, hits give high values
Procedure, shortened: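 Assay system: engineered S. cerevisiae DeaD strain; Buffer or medium: CSMM-D glucose medium; Dosing: 10 µM compound, 0.25% DMSO; Times: cell pre-growth 4 h, compound exposure 48 h, 30 °C; Detection: absorbance (optical density) measured at 615 nm.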

[3] = doxorubicin toxicity protection in MRP-1 cells – H69AR cells, CellTiter-Glo, duplicate, MRP-1 activator project, pilot screen (AID 807;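 active = viability increase at or above a cutoff of the median across tested compounds plus 3 SD, cut at about 8.5% in these data, passing the limit was not always enough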;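 note: compound pretreatment 18-22 h then 72 h combined with doxorubicin; 0% = doxorubicin alone and 100% = vehicle without doxorubicin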); settings: H69AR viability with doxorubicin, CellTiter-Glo luminescence; at 10 µM; hits give high values
[4] = viability of HCT116 without oncogenic beta-catenin – human colon tumor cells, pilot screen (AID 823;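 active = cell viability at or below a set limit in both duplicate runs, the limit being the all-compound median minus 4 SD, cut at about 23% in these data, passing the limit was not always enough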;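 note: 0% = wells killed by 20 µM Hyamine and 100% = untreated DMSO cell wells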); settings: HCT116 beta-catenin knockout viability, CellTiter-Glo, 60 h; at 10 µM; hits give low values
[5] = viability of PTEN-null HCT116 cells – cell-based, HCT116 clonal line, CellTiter-Glo, pilot screen (AID 824;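 active = viability at or below 27.92% in each of two runs, the all-compound median minus 4 SD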;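 note: 0% = 20 µM Hyamine control and 100% = vehicle cell control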); settings: HCT116 PTEN-deleted viability, 60 h, at 10 µM, hits give low values
[6] = RAM pathway blockade in budding yeast – dse1pr::URA3 reporter, 5-FOA selection, pilot screen (AID 869;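 active = inhibition over a set limit, the all-compound mean plus 3 SD, in both replicate runs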;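 note: 0% = DMSO wells with no growth and 100% = 10 µM 1-NA-PP1 with full growth; RAM network block rescues cells from 5-FOA so hits raise OD615 growth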); settings: S. cerevisiae dse1pr::URA3 5-FOA growth, OD615, 2 d; at 10 µM; hits give high values; strain carries analog-sensitive mutant Cbk1 kinase
[7] = RAM signaling pathway blockade in yeast – S. cerevisiae, Pdr1DBD-CYC8 efflux-inhibited sensitized strain, primary screen (AID 1298);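 note: 0% = DMSO untreated cells without growth and 100% = 10 µM 1-NA-PP1 full growth; higher means more yeast growth rescued from 5-FOA killing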; settings: S. cerevisiae cbk1-as DSE1-URA3 strain, 5-FOA growth OD615, 2 d; at 50 µM; hits give high values

Cc1nccn1-c1c2c(c(C#N)c3nc4ccccc4n13)CCC2
inactive: growth inhibition [1] -8.38% | growth inhibition [2] -2.89% | viability increase [3] -2.34% | viability [4] 97.3% | viability [5] 93.1% | inhibition [6] 2.08% | RAM network inhibition [7] 2.4%

Cc1nc2sc(C(c3ccco3)N3CCN(C(c4ccccc4)c4ccccc4)CC3)c(O)n2n1 (stereo not given)
inactive: growth inhibition [1] -4.01% | growth inhibition [2] 2.75% | viability increase [3] -4.32% | viability [4] 75.6% | viability [5] 62.6% | inhibition [6] 1.81% | RAM network inhibition [7] 10.8%

CCOC(=O)N1CCN(C(=O)c2cc3cc(Br)ccc3oc2=O)CC1
inactive: growth inhibition [1] -3.99% | growth inhibition [2] -17.6% | viability increase [3] -3.3% | viability [4] 94.9% | viability [5] 89.7% | inhibition [6] 0.665% | RAM network inhibition [7] -1.94%

COc1cc(C2N(c3ccc(Cl)cc3)C(=O)C3CCCN32)cc(OC)c1OC (stereo not given)
inactive: growth inhibition [1] -6.9% | growth inhibition [2] -0.835% | viability increase [3] -2.09% | viability [4] 101% | viability [5] 97.6% | inhibition [6] 2.28% | RAM network inhibition [7] 0.21%

Cc1ccc2c(CC(=O)O)coc2c1C
inactive: growth inhibition [1] 3.31% | growth inhibition [2] 33.3% | viability increase [3] -2.01% | viability [4] 88% | viability [5] 89.5% | inhibition [6] -0.555% | RAM network inhibition [7] -1.19%

CN1CCN(CCCNC(=O)c2cc3c(=O)n(C)c4ccccc4c3s2)CC1
inactive: growth inhibition [1] 0.78% | growth inhibition [2] -4.68% | viability increase [3] -7.62% | viability [4] 53.1% | viability [5] 45.6% | inhibition [6] 0.835% | RAM network inhibition [7] 1.14%

CCSc1nnc(NC(=O)C(C)C)s1
inactive: growth inhibition [1] 3.02% | growth inhibition [2] -5.11% | viability increase [3] 1.51% | viability [4] 100% | viability [5] 109% | inhibition [6] 0.765% | RAM network inhibition [7] 0.89%

CSc1oc(-c2ccc(F)cc2)nc1S(=O)(=O)c1ccc(F)cc1
inactive: growth inhibition [1] -2.23% | growth inhibition [2] -6.25% | viability increase [3] -1.96% | viability [4] 85.1% | viability [5] 79.6% | inhibition [6] 1.59% | RAM network inhibition [7] 4.1%

CC1CC(C)CN(C(=O)C(NS(=O)(=O)c2ccc3c(c2)oc(=O)n3C)C(C)C)C1 (stereo not given)
inactive: growth inhibition [1] -16% | growth inhibition [2] -5.28% | viability increase [3] -2.67% | viability [4] 103% | viability [5] 93.6% | inhibition [6] -0.355% | RAM network inhibition [7] 6.92%

Cc1ccc(-n2nnc3c(=O)n(CC(=O)NCc4ccco4)cnc32)cc1
inactive: growth inhibition [1] -7.22% | growth inhibition [2] 2.02% | viability increase [3] -4.35% | viability [4] 67.6% | viability [5] 63.4% | inhibition [6] 3.36% | RAM network inhibition [7] 7.68%

COC(=O)c1c(-c2cccc(OC)c2)csc1N
inactive: growth inhibition [1] -8.46% | growth inhibition [2] 1.4% | viability increase [3] -4.63% | viability [4] 103% | viability [5] 100% | inhibition [6] 1.37% | RAM network inhibition [7] 0.9%

COc1cc(OC)cc(C(=O)NCC2CCCO2)c1 (stereo not given)
inactive: growth inhibition [1] -7.69% | growth inhibition [2] 10.1% | viability increase [3] -1.51% | viability [4] 94.6% | viability [5] 91.7% | inhibition [6] 0.465% | RAM network inhibition [7] 0.29%

COc1ccc(Cl)cc1S(=O)(=O)N1CCN=C1C
inactive: growth inhibition [1] 1.52% | growth inhibition [2] -3.21% | viability increase [3] -2.75% | viability [4] 90.8% | viability [5] 90% | inhibition [6] 0.03% | RAM network inhibition [7] 7.99%

c1cc(-c2nnc3n2CCC3)[nH]n1
inactive: growth inhibition [1] 1.95% | growth inhibition [2] -0.075% | viability increase [3] -2.22% | viability [4] 95.9% | viability [5] 104% | inhibition [6] 1.51% | RAM network inhibition [7] 2.34%

Cc1ccc(-c2nn3c(C)nnc3s2)cc1NC(=O)c1ccco1
inactive: growth inhibition [1] 3.94% | growth inhibition [2] 25.2% | viability increase [3] -5.34% | viability [4] 113% | viability [5] 103% | inhibition [6] 2.53% | RAM network inhibition [7] 1.06%

CCC(=O)Nc1c2c(nn1-c1ccc(F)cc1)CS(=O)C2 (stereo not given)
inactive: growth inhibition [1] -7.18% | growth inhibition [2] 1.07% | viability increase [3] 0.7% | viability [4] 99.2% | viability [5] 99.5% | inhibition [6] 0.265% | RAM network inhibition [7] 2.18%

Cn1c(NC(=O)c2ccccc2)cc(=O)n(C)c1=O
inactive: growth inhibition [1] -19% | growth inhibition [2] -9.99% | viability increase [3] -1.36% | viability [4] 100% | viability [5] 93.8% | inhibition [6] 1.12% | RAM network inhibition [7] 1.26%

Cc1ccc2ccc(S(=O)(=O)n3nc(C)cc3C)cc2c1
inactive: growth inhibition [1] -6.58% | growth inhibition [2] 2.99% | viability increase [3] -1.12% | viability [4] 84.9% | viability [5] 81.2% | inhibition [6] 2.06% | RAM network inhibition [7] 5.5%

Cc1nc2sc(C(c3ccco3)N3CCC(Cc4ccccc4)CC3)c(O)n2n1 (stereo not given)
inactive: growth inhibition [1] 0.165% | growth inhibition [2] 4.34% | viability increase [3] 0.64% | viability [4] 95.2% | viability [5] 91.4% | inhibition [6] 1.14% | RAM network inhibition [7] 9.02%

Clc1ccc(Sc2oc(/C=N/n3cnnc3)cc2Br)cc1
inactive: growth inhibition [1] -0.475% | growth inhibition [2] 22.4% | viability increase [3] -8.12% | viability [4] 27.6% | viability [5] 50.5% | inhibition [6] 0.36% | RAM network inhibition [7] 1.69%

Cc1cnn(C(=O)c2ccccc2Br)c1
inactive: growth inhibition [1] 3.79% | growth inhibition [2] -3.8% | viability increase [3] -1.43% | viability [4] 109% | viability [5] 103% | inhibition [6] -0.355% | RAM network inhibition [7] 1.6%

Cc1ccc2oc3c(c(=O)c2c1)C(c1cccc(O)c1)N(c1ccccn1)C3=O (stereo not given)
inactive: growth inhibition [1] -2.51% | growth inhibition [2] -0.22% | viability increase [3] -2.59% | viability [4] 79.4% | viability [5] 68.2% | inhibition [6] 1.81% | RAM network inhibition [7] 4.84%

COc1cccc(-c2nnc3n2N=C(C(C)(C)C)CS3)c1
inactive: growth inhibition [1] -5.97% | growth inhibition [2] -16.3% | viability increase [3] -4.18% | inhibition [6] 0.79% | RAM network inhibition [7] 2.49%
active: viability [4] 5.81% | viability [5] 5.52%

O=C(O)CCn1c(=O)[nH]c2ccccc2c1=O
inactive: growth inhibition [1] -6.32% | growth inhibition [2] -15.1% | viability increase [3] 0.62% | viability [4] 109% | viability [5] 105% | inhibition [6] 1.34% | RAM network inhibition [7] 0.63%

O=C(Cn1nc(Cc2cccnc2)c2ccccc2c1=O)N1CCN(C(=O)c2ccco2)CC1
inactive: growth inhibition [1] 4.07% | growth inhibition [2] 0.805% | viability increase [3] -0.74% | viability [4] 104% | viability [5] 104% | inhibition [6] 0.64% | RAM network inhibition [7] 2.7%
